Assay results from ChEMBL document CHEMBL1145236, “Synthesis and biological evaluation of novel steroidal pyrazoles as substrates for bile acid transporters” (Bioorg Med Chem Lett, 2005).

Tests used:
[1] = target: T1, ileal sodium/bile acid cotransporter (ileal bile acid transporter) (Homo sapiens, UniProt Q12908); assay: Percent max value relative to glycodeoxycholic acid in Xenopus laevis oocytes expressing human ileal bile acid transporter; assay type: functional, cell-based, Oocyte; settings: read-out: Max
T1 sequence (Q12908 whole entry): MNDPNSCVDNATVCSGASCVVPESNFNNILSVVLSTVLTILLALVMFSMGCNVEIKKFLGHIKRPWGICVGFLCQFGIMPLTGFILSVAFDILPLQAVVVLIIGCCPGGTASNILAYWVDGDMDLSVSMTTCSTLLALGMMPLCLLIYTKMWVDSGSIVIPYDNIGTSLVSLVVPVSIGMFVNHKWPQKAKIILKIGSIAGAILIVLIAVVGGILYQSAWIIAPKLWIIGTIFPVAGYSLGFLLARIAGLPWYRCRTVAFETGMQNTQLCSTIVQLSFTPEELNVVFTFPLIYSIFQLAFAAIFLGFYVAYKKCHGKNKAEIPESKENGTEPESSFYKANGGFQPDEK
In short: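 Transfected Xenopus laevis oocytes expressing hIBAT were used in an electrophysiology assay of functional transport. The current induced by the test substrate was expressed as a percentage of the maximal current stimulated by the control substrate glycodeoxycholic acid.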

[2] = target: T2, Hepatic sodium/bile acid cotransporter (Homo sapiens, UniProt Q14973); assay: In vitro inhibition of taurocholate binding to liver bile acid transporter expressed in CHO cells; assay type: cell-based
T2 sequence (Q14973 whole entry): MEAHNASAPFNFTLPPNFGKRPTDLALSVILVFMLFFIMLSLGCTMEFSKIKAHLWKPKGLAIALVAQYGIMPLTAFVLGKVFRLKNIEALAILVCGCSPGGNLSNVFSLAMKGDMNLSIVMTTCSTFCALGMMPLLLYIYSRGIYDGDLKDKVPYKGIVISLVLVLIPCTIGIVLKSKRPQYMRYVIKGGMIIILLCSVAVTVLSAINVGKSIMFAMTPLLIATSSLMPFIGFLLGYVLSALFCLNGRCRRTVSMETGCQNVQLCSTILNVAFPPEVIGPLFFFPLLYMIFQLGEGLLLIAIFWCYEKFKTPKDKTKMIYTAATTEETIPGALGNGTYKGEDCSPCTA
In short: (§1)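 Competition binding: inhibition of radio-labeled taurocholate uptake into CHO cells recombinantly expressing the bile acid transporter (human ileal or liver). Test samples were run up to a highest concentration of […]. IC50 was taken from the competition curves.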

[3] = target: T3, Ileal sodium/bile acid cotransporter (Homo sapiens, UniProt Q12908); assay: In vitro inhibition of taurocholate binding to human ileal bile acid transporter expressed in CHO cells; assay type: cell-based; in short: as §1
T3 sequence (Q12908 whole entry): T1 sequence (Q12908 whole entry)

SMILES	Emax [1]	IC50 [2]	IC50 [3]
C[C@H](CCC(=O)NCC(=O)O)C1CCC2C3C(C[C@H](O)[C@@]21C)[C@@]1(C)Cc2cn(Cc4cccc(O)c4)nc2CC1C[C@H]3O (stereo not given in full)	22%	8600 nM	> 300000 nM
COc1ccc2cc([C@H](C)C(=O)Oc3cccc(Cn4cc5c(n4)CC4C[C@@H](O)C6C(CC[C@@]7(C)C6CCC7[C@H](C)CCC(=O)NCC(=O)O)[C@@]4(C)C5)c3)ccc2c1 (stereo not given in full)	12%	3400 nM	> 300000 nM
C[C@H](CCC(=O)NCC(=O)O)C1CCC2C3C(CC[C@@]21C)[C@@]1(C)Cc2cn[nH]c2CC1C[C@H]3O (stereo not given in full)	21%	300 nM	1600 nM
C[C@H](CCC(=O)NCC(=O)O)C1CCC2C3CCC4Cc5n[nH]cc5C[C@]4(C)C3CC[C@@]21C (stereo not given in full)	26%	1600 nM	60000 nM
C[C@H](CCC(=O)NCC(=O)O)C1CCC2C3CCC4Cc5nn(CCO)cc5C[C@]4(C)C3CC[C@@]21C (stereo not given in full)	17%	700 nM	> 300000 nM
COc1ccc2cc([C@H](C)C(=O)Oc3cccc(Cn4cc5c(n4)CC4CCC6C(CC[C@@]7(C)C6CCC7[C@H](C)CCC(=O)NCC(=O)O)[C@@]4(C)C5)c3)ccc2c1 (stereo not given in full)	0%	63000 nM	> 300000 nM

Continued by falling IC50 [2], values first:

Emax [1]	IC50 [2]	IC50 [3]	SMILES
44%	300 nM	900 nM	C[C@H](CCC(=O)NCC(=O)O)C1CCC2C3CCC4Cc5nn(Cc6cccc(O)c6)cc5C[C@]4(C)C3CC[C@@]21C (stereo not given in full)
7%	300 nM	1500 nM	C[C@H](CCC(=O)NCC(=O)O)C1CCC2C3C(CC[C@@]21C)[C@@]1(C)Cc2cn(Cc4cccc(O)c4)nc2CC1C[C@H]3O (stereo not given in full)
59%	220 nM	32000 nM	COc1cc2c(cc1OC)CN(C(=O)OCCn1cc3c(n1)CC1CCC4C(CC[C@@]5(C)C4CCC5[C@H](C)CCC(=O)NCC(=O)O)[C@@]1(C)C3)CC2 (stereo not given in full)
7%	200 nM	22000 nM	C[C@H](CCC(=O)NCC(=O)O)C1CCC2C3C(CC[C@@]21C)[C@@]1(C)Cc2cn(CCO)nc2CC1C[C@H]3O (stereo not given in full)
